In test [1] the target is Delta-type opioid receptor (Homo sapiens, UniProt P41143). In words: ChEBML_145338. From the text: Inhibition of [125I]deltorphin binding to human delta opioid receptor from membranes of HEK293 cells
The target of the next test is Mu-type opioid receptor (Homo sapiens, UniProt P35372). Kind of test: Inhibition of [125I]Enkephalin binding to human mu opioid receptor from membranes of HEK293 cells. Put shortly:
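Filter binding on membranes of HEK293 cells overexpressing human mu opioid receptor, measuring displacement of [125I]-Enkephalin. IC50 came from full dose–response curves on purified material, in single determinations.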

Results on one molecule are retold here after BindingDB's records for doi:10.1016/s0960-894x(03)00033-7 (Astrazeneca R&D, 2003).

A value given as a limit tells only on which side of the number the result lay.

In general, IC50 refers to the concentration that inhibits the measured activity by half.

Chain of Mu-type opioid receptor (P35372 whole entry): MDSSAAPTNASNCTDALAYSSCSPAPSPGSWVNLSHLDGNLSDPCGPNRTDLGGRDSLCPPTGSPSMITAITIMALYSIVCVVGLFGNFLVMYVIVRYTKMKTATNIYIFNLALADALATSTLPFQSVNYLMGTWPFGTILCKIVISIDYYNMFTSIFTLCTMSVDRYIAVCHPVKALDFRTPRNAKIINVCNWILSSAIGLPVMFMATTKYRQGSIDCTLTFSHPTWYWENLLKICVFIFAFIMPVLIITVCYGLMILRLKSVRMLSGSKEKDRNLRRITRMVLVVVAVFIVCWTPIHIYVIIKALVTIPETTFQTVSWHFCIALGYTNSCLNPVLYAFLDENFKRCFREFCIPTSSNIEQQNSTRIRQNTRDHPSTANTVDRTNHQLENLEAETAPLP
Chain of Delta-type opioid receptor (P41143 whole entry): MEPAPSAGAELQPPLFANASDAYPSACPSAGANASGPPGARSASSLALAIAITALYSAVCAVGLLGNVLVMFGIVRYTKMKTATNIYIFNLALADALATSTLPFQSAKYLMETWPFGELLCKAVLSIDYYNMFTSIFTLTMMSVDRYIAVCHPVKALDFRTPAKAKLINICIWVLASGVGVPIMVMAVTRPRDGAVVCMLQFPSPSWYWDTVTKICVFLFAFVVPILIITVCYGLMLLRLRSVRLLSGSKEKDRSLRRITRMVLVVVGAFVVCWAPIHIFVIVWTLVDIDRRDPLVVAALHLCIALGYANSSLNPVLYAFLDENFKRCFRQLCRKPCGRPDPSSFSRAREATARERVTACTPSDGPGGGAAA

Take `O=c1c(-c2ccccc2)cccn1C(CN1CCCC1)c1ccccc1` (configuration not stated) [3-Phenyl-1-(1-phenyl-2-pyrrolidin-1-yl-ethyl)-1H-pyridin-2-one]: the IC50 (in test [1]; on Mu-type opioid receptor) was above 10 µM throughout.
